Key:
[1] = test system: Liver; assay: Cmax in Sprague-Dawley rat liver assessed as 2'-C-methyl guanosine triphosphate level at 10 mg/kg, po up to 24 hrs by LC-MS/Ms analysis; format: ADME, organism-based; design: dose 10 mg/kg, route oral; details: in vivo
In short: (§1)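 Male Sprague-Dawley rats dosed orally by gavage at 10 mg/kg in 95% Capmul MCM/5% Tween 80. Livers collected terminally at eight time points up to 24 h and snap-frozen in liquid nitrogen. Liver 2′-C-methylguanosine triphosphate quantified by LC-MS/MS, linear over 100−4000 ng per gram of tissue (r² ≥ 0.99, ≥85% accuracy, ≤2% CV).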

[2] = test system: Liver; assay: Clast in Sprague-Dawley rat liver assessed as 2'-C-methyl guanosine triphosphate level at 10 mg/kg, po up to 24 hrs by LC-MS/Ms analysis; format: ADME, organism-based; design: dose 10 mg/kg, route oral; details: in vivo; in short: as §1
[3] = test system: Liver; assay: AUC (0 to t) in Sprague-Dawley rat liver assessed as 2'-C-methyl guanosine triphosphate level at 10 mg/kg, po up to 24 hrs by LC-MS/Ms analysis; format: ADME, organism-based; design: dose 10 mg/kg, route oral; details: in vivo; in short: as §1
[4] = Cytotoxicity against human HuH7 cells after 3 days; format: cell-based, Huh-7
In short: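 Huh7 replicon cells seeded at 2 × 10⁴ per well one day before dosing. Four-fold serial dilutions in growth medium, no-drug controls on each plate. Incubated 3 days at 37 °C, 5% CO₂. Viability read by CellTiter-Glo luminescence after 20 min with reagent.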

[5] = test system: Hepatitis C virus; assay: Antiviral activity against Hepatitis C virus subtype 1b Con1 infected in human Huh7 cells assessed as inhibition of HCV replicon-encoded Renilla luciferase reporter activity after 72 hrs by HCV replicon assay; format: functional, organism-based, Hepacivirus hominis; details: Con1, Huh-7, 72 h
In short: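 Huh7 cells stably carrying a bicistronic subgenomic genotype 1b (Con1) replicon with Renilla luciferase reporter, seeded at 2 × 10⁴ cells/well the day before. Four-fold serial dilutions in growth medium, no-drug controls on each plate; 3 days at 37 °C, 5% CO₂. Luciferase reagent 20 min, then luminescence (RLU) read; EC₅₀ derived.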

[6] = test system: Liver; assay: Tmax in Sprague-Dawley rat liver assessed as 2'-C-methyl guanosine triphosphate level at 10 mg/kg, po up to 24 hrs by LC-MS/Ms analysis; format: ADME, organism-based; design: dose 10 mg/kg, route oral; details: in vivo; in short: as §1
[7] = test system: Serum; assay: Stability in human serum incubated for 12 hrs by [31P] NMR spectroscopy; format: ADME, cell-free
[8] = Stability in citric acid-HCl buffer at pH 2 incubated for 14 hrs at 37 or 47 degC by [31P] NMR spectroscopy; format: physicochemical; details: pH 2, 14 h
In short: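 Compound in citric acid−HCl buffer pH 2, held at 37 or 47 °C and monitored by ³¹P NMR over 14 h.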

[9] = Drug metabolism in acetone-d6 and TRIZMA buffer at pH 7.4 assessed as (S)-2-((((2R,3R,4R,5R)-5-(2-amino-6-methoxy-9H-purin-9-yl)-3,4-dihydroxy-4-methyltetrahydrofuran-2-yl)methoxy)oxidophosphorylamino)propanoate level at 6.95 ppm at pH 7.4 after 1 hr by 31P NMR in presence of carboxypeptidase Y; format: physicochemical; details: pH 7.4, 1 h
In short: (§2)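 Compound (about 5 mg) in 200 μL acetone-d₆ plus 400 μL Trizma buffer pH 7.4. Baseline ³¹P NMR recorded, then 0.3−0.5 mg carboxypeptidase Y in 200 μL Trizma pH 7.4 added. Processing followed by ³¹P NMR kinetics. A buffer phosphate impurity peak stays constant throughout.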

[10] = Drug metabolism in acetone-d6 and TRIZMA buffer at pH 7.4 assessed as (S)-2-((((2R,3R,4R,5R)-5-(2-amino-6-methoxy-9H-purin-9-yl)-3,4-dihydroxy-4-methyltetrahydrofuran-2-yl)methoxy)oxidophosphorylamino)propanoate level at 6.94 ppm at pH 7.4 after 1 hr by 31P NMR in presence of carboxypeptidase Y; format: physicochemical; details: pH 7.4, 1 h; in short: as §2
[11] = Stability of the compound in triethylammonium bicarbonate buffer assessed as compound decomposition at pH 11 incubated at 37 degC by [31P] NMR spectroscopy; format: physicochemical
In short: (§3)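 Base stability tested at pH 8.5 and at pH 11, both at 37 °C, followed by ³¹P NMR, with pH 11 samples followed to 17 h. Half-life estimated assuming first-order decay.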

[12] = Stability in phosphate buffer assessed as compound decomposition by HPLC; format: physicochemical
[13] = Stability of the compound in triethylammonium bicarbonate buffer assessed as compound decomposition at pH 11 incubated for 17 hrs at 37 degC by [31P] NMR spectroscopy; format: physicochemical; details: pH 11, 17 h; in short: as §3
[14] = Stability of the compound in triethylammonium bicarbonate buffer assessed as compound decomposition at pH 8.5 incubated at 37 degC by [31P] NMR spectroscopy; format: physicochemical; in short: as §3
[15] = Selectivity index, ratio of CC50 for human HuH7 cells to EC50 for Hepatitis C virus subtype 1b Con1; format: toxicity, cell-based, Huh-7; details: read-out: Ratio CC50/EC50
In short: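 Huh7 cells carrying a stable bicistronic subgenomic genotype 1b (Con1) HCV replicon with Renilla luciferase reporter, 2 × 10⁴ cells per well. Four-fold serial dilutions, 3 days at 37 °C, 5% CO₂. Replicon inhibition read by luciferase luminescence (RLU) and cytotoxicity by CellTiter-Glo in the same cell line. SI taken as CC50/EC50.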

[16] = Stability in phosphate buffer at pH 7 after 14 hrs by [31P] NMR spectroscopy; format: physicochemical; details: pH 7, 14 h

COc1nc(N)nc2c1ncn2[C@@H]1O[C@H](COP(=O)(N[C@H](C(=O)OCc2ccccc2)C(C)C)N[C@H](C(=O)OCc2ccccc2)C(C)C)[C@@H](O)[C@@]1(C)O (mixture of isomers)
Cmax [1]: 359.5 ng/g
Clast [2]: 73.6 ng/g
AUCt [3]: 4478 ng·h/g
CC50 at 72 h [4]: 49000 nM
EC50 [5]: 120 nM
EC90 [5]: 660 nM
Tmax [6]: 4 h

COc1nc(N)nc2c1ncn2[C@@H]1O[C@H](COP(=O)(N[C@@H](C)C(=O)OCC(C)(C)C)N[C@@H](C)C(=O)OCC(C)(C)C)[C@@H](O)[C@@]1(C)O (mixture of isomers)
Stability [7]: Stable
Stability [8]: Stable
Drug metabolism [9]: Active
Drug metabolism [10]: Active
Stability [11]: Stable
Stability [12]: Stable
Stability [13]: Stable
Stability [14]: Stable
Cmax [1]: 1580 ng/g
Clast [2]: 800 ng/g
selectivity ratio [15]: > 1600
AUCt [3]: 25147 ng·h/g
CC50 at 72 h [4]: > 100000 nM
EC50 [5]: 60 nM
EC90 [5]: 200 nM
Stability [16]: Stable
Tmax [6]: 8 h

COc1nc(N)nc2c1ncn2[C@@H]1O[C@H](COP(=O)(N[C@@H](C)C(=O)OC2Cc3ccccc3C2)N[C@@H](C)C(=O)OC2Cc3ccccc3C2)[C@@H](O)[C@@]1(C)O (mixture of isomers)
Cmax [1]: 632 ng/g
Clast [2]: 632 ng/g
AUCt [3]: 10642 ng·h/g
CC50 at 72 h [4]: 70000 nM
EC50 [5]: 580 nM
EC90 [5]: 1300 nM
Tmax [6]: 24 h

CC[C@H](C)[C@H](NP(=O)(N[C@H](C(=O)OC1CCCCC1)[C@@H](C)CC)OC[C@H]1O[C@@H](n2cnc3c(OC)nc(N)nc32)[C@](C)(O)[C@@H]1O)C(=O)OC1CCCCC1 (mixture of isomers)
selectivity ratio [15]: 4
CC50 at 72 h [4]: 14000 nM
EC50 [5]: 4000 nM
EC90 [5]: 7100 nM

COc1nc(N)nc2c1ncn2[C@@H]1O[C@H](COP(=O)(N[C@@H](C)C(=O)OC2CCCC2)N[C@@H](C)C(=O)OC2CCCC2)[C@@H](O)[C@@]1(C)O (mixture of isomers)
Cmax [1]: 1523.3 ng/g
Clast [2]: 610 ng/g
AUCt [3]: 24546 ng·h/g
CC50 at 72 h [4]: > 100000 nM
EC50 [5]: 60 nM
EC90 [5]: 220 nM
Tmax [6]: 8 h

CCCCCOC(=O)[C@H](C)NP(=O)(N[C@@H](C)C(=O)OCCCCC)OC[C@H]1O[C@@H](n2cnc3c(OC)nc(N)nc32)[C@](C)(O)[C@@H]1O (mixture of isomers)
Cmax [1]: 1042.3 ng/g
Clast [2]: 506 ng/g
AUCt [3]: 18600 ng·h/g
CC50 at 72 h [4]: 65000 nM
EC50 [5]: 30 nM
EC90 [5]: 110 nM
Tmax [6]: 8 h

COc1nc(N)nc2c1ncn2[C@@H]1O[C@H](COP(=O)(N[C@H](C)C(=O)OCC(C)(C)C)N[C@H](C)C(=O)OCC(C)(C)C)[C@@H](O)[C@@]1(C)O (mixture of isomers)
Cmax [1]: 598.3 ng/g
Clast [2]: 441.7 ng/g
AUCt [3]: 11608 ng·h/g
CC50 at 72 h [4]: > 100000 nM
EC50 [5]: 110 nM
EC90 [5]: 500 nM
Tmax [6]: 8 h

CCC(C)OC(=O)[C@H](C)NP(=O)(N[C@@H](C)C(=O)OC(C)CC)OC[C@H]1O[C@@H](n2cnc3c(OC)nc(N)nc32)[C@](C)(O)[C@@H]1O (mixture of isomers)
Cmax [1]: 907.7 ng/g
Clast [2]: 538.7 ng/g
AUCt [3]: 16252 ng·h/g
CC50 at 72 h [4]: > 100000 nM
EC50 [5]: 150 nM
EC90 [5]: 530 nM
Tmax [6]: 8 h

CCCCOC(=O)[C@H](C)NP(=O)(N[C@@H](C)C(=O)OCCCC)OC[C@H]1O[C@@H](n2cnc3c(OC)nc(N)nc32)[C@](C)(O)[C@@H]1O (mixture of isomers)
Cmax [1]: 1553.3 ng/g
Clast [2]: 719.7 ng/g
AUCt [3]: 27671 ng·h/g
CC50 at 72 h [4]: > 100000 nM
EC50 [5]: 70 nM
EC90 [5]: 230 nM
Tmax [6]: 8 h

COc1nc(N)nc2c1ncn2[C@@H]1O[C@H](COP(=O)(N[C@@H](C)C(=O)OCC(C)(C)C)Oc2cccc3ccccc23)[C@@H](O)[C@@]1(C)O (some centres undefined) [BMS-986094]
Cmax [1]: 1446.7 ng/g
Clast [2]: 983.3 ng/g
AUCt [3]: 24557 ng·h/g
Tmax [6]: 8 h
